Test results from the RNAGym collection of RNA variant scans (doi:10.1002/anie.201605470).

B1: Osa-1-4 twister ribozyme (parent)
chain: CCGCCUAACACUGCCAAUGCCGGUCCCAAGCCCGGAUAAAAGUGGAGGGGGCGG

Variants of: B1
Assay: self-cleavage, relative activity (ratio to wild type); higher = more cleavage; co-transcriptional
In short: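 The 48 positions downstream of the cleavage site in a 54-nucleotide Oryza sativa twister ribozyme template were synthesised at 97 % wild-type base and 1 % of each other base. The template was transcribed in vitro at 37 °C for 2 h, with self-cleavage allowed during transcription. Reads with or without upstream sequence after deep sequencing marked cleavage status, and relative activity is fraction cleaved normalised to wild type.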

Row | Variant | self-cleavage
1 | C20G G53U | 0.04
2 | C20G G54A | 0.06
3 | C20G G54C | 0.07
4 | C20G G54U | 0.12
5 | C20G U12A | 0.09
6 | C20G U12C | 0.07
7 | C20G U12G | 0.04
8 | C20G U18A | 0.13
9 | C20G U18C | 0.2
10 | C20G U18G | 0.09
11 | C20G U24A | 0.07
12 | C20G U24C | 0.11
13 | C20G U24G | 0.05
14 | C20G U37A | 0.2
15 | C20G U37C | 0.19
16 | C20G U37G | 0.19
17 | C20G U43A | 0.07
18 | C20G U43C | 0.07
19 | C20G U43G | 0.09
20 | C20U | 0.97
21 | C20U C9A | 0.38
22 | C20U C9G | 0.73
23 | C20U C9U | 0.68
24 | C20U C21A | 0.87

Row | Variant | self-cleavage
25 | C20U C21G | 0.26
26 | C20U C21U | 1.05
27 | C20U C25A | 0.17
28 | C20U C25G | 0.15
29 | C20U C25U | 0.9
30 | C20U C26A | 0.08
31 | C20U C26G | 0.24
32 | C20U C26U | 0.92
33 | C20U C27A | 0.23
34 | C20U C27G | 0.08
35 | C20U C27U | 0.26
36 | C20U C31A | 0.05
37 | C20U C31G | 0.15
38 | C20U C31U | 0.92
39 | C20U C32A | 0.08
40 | C20U C32G | 0.13
41 | C20U C32U | 0.15
42 | C20U C33A | 0.11
43 | C20U C33G | 0.07
44 | C20U C33U | 0.77
45 | C20U C52A | 0.9
46 | C20U C52G | 0.89
47 | C20U C52U | 0.96
48 | C20U G13A | 0.15

Row | Variant | self-cleavage
49 | C20U G13C | 0.02
50 | C20U G13U | 0.04
51 | C20U G19A | 0.9
52 | C20U G19C | 0.18
53 | C20U G19U | 0.65
54 | C20U G22A | 0.6
55 | C20U G22C | 0.06
56 | C20U G22U | 0.5
57 | C20U G23A | 0.27
58 | C20U G23C | 0.05
59 | C20U G23U | 0.13
60 | C20U G30A | 0.05
61 | C20U G30C | 0.06
62 | C20U G30U | 0.04
63 | C20U G34A | 0.95
64 | C20U G34C | 0.31
65 | C20U G34U | 0.82
66 | C20U G35A | 1
67 | C20U G35C | 0.93
68 | C20U G35U | 1
69 | C20U G42A | 0.62
70 | C20U G42C | 0.22
71 | C20U G42U | 0.1
72 | C20U G44A | 0.87

Row | Variant | self-cleavage
73 | C20U G44C | 0.88
74 | C20U G44U | 0.87
75 | C20U G45A | 0.35
76 | C20U G45C | 0.06
77 | C20U G45U | 0.14
78 | C20U G47A | 0.28
79 | C20U G47C | 0.15
80 | C20U G47U | 0.29
81 | C20U G48A | 0.1
82 | C20U G48C | 0.1
83 | C20U G48U | 0.1
84 | C20U G49A | 0.16
85 | C20U G49C | 0.11
86 | C20U G49U | 0.13
87 | C20U G50A | 0.92
88 | C20U G50C | 0.87
89 | C20U G50U | 0.95
90 | C20U G51A | 0.85
91 | C20U G51C | 0.11
92 | C20U G51U | 0.63
93 | C20U G53A | 0.75
94 | C20U G53C | 0.09
95 | C20U G53U | 0.38
96 | C20U G54A | 0.75

Row | Variant | self-cleavage
97 | C20U G54C | 0.84
98 | C20U G54U | 0.85
99 | C20U U12A | 0.83
100 | C20U U12C | 0.49
101 | C20U U12G | 0.46
102 | C20U U18A | 0.86
103 | C20U U18C | 0.87
104 | C20U U18G | 0.82
105 | C20U U24A | 0.44
106 | C20U U24C | 0.38
107 | C20U U24G | 0.08
108 | C20U U37A | 0.96
109 | C20U U37C | 1.02
110 | C20U U37G | 1.04
111 | C20U U43A | 0.84
112 | C20U U43C | 0.49
113 | C20U U43G | 0.68
114 | C21A | 0.93
115 | C21A C9A | 0.07
116 | C21A C9G | 0.11
117 | C21A C9U | 0.1
118 | C21A C25A | 0.08
119 | C21A C25G | 0.07
120 | C21A C25U | 0.16

Row | Variant | self-cleavage
121 | C21A C26A | 0.05
122 | C21A C26G | 0.09
123 | C21A C26U | 0.2
124 | C21A C27A | 0.08
125 | C21A C27G | 0.04
126 | C21A C27U | 0.08
127 | C21A C31A | 0.04
128 | C21A C31G | 0.07
129 | C21A C31U | 0.21
130 | C21A C32A | 0.08
131 | C21A C32G | 0.09
132 | C21A C32U | 0.07
133 | C21A C33A | 0.09
134 | C21A C33G | 0.03
135 | C21A C33U | 0.07
136 | C21A C52A | 0.31
137 | C21A C52G | 0.54
138 | C21A C52U | 0.86
139 | C21A G13A | 0.07
140 | C21A G13C | 0.03
141 | C21A G13U | 0.04
142 | C21A G19A | 0.4
143 | C21A G19C | 0.03
144 | C21A G19U | 0.07

Row | Variant | self-cleavage
145 | C21A G22A | 0.11
146 | C21A G22C | 0.07
147 | C21A G22U | 0.1
148 | C21A G23A | 0.07
149 | C21A G23C | 0.03
150 | C21A G23U | 0.04
151 | C21A G30A | 0.03
152 | C21A G30C | 0.04
153 | C21A G30U | 0.04
154 | C21A G34A | 0.91
155 | C21A G34C | 0.92
156 | C21A G34U | 1.05
157 | C21A G35A | 0.87
158 | C21A G35C | 0.06
159 | C21A G35U | 0.44
160 | C21A G42A | 0.1
161 | C21A G42C | 0.07
162 | C21A G42U | 0.05
163 | C21A G44A | 0.38
164 | C21A G44C | 0.24
165 | C21A G44U | 0.21
166 | C21A G45A | 0.05
167 | C21A G45C | 0.05
